Measurements reported in ChEMBL document CHEMBL5705892, “MK-2206, an allosteric Akt inhibitor, enhances antitumor efficacy by standard chemotherapeutic agents or molecular targeted drugs in vitro and in vivo” (Mol Cancer Ther, 2010).
Calls of active or inactive are those of the source. The rule behind the calls is not given here.

Legend:
[1] = target: RAC-alpha serine/threonine-protein kinase (Homo sapiens) (UniProt P31749); assay: Inhibition of AKT in human HCC827 cells assessed as reduction in GSK3alpha/beta phosphorylation at S21/S9 residues at 5 umol/L measured after 5 hrs in presence of erlotinib by Western blot analysis; format: cell-based; settings: dose 5.0 µmol/L
Sequence of RAC-alpha serine/threonine-protein kinase (Homo sapiens) (P31749 whole entry): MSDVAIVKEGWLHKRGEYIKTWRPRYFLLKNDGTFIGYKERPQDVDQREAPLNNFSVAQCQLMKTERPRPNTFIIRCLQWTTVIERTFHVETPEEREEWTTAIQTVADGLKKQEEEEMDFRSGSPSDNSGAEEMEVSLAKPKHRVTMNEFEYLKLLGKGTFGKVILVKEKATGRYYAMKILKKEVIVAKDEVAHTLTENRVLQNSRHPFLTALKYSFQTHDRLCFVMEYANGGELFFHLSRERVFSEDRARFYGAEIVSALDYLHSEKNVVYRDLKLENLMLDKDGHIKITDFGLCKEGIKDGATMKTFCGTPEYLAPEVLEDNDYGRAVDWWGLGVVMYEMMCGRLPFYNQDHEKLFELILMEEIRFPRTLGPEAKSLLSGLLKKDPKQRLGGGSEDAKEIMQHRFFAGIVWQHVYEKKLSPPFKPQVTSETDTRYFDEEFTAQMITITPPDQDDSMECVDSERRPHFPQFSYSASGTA

NCI-H460 = assay: Synergistic antiproliferative activity against human NCI-H460 cells assessed as combination index at ED75 measured after 72 hrs in presence of gemcitabine by celltiter-glo assay; format: functional
MCF7 = assay: Synergistic antiproliferative activity against human MCF7 cells assessed as combination index at ED90 measured after 72 hrs in presence of docetaxel by celltiter-glo assay; format: functional
Outline: (§1)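 Cells grown in RPMI 1640 with 10% heat-inactivated FBS at 37°C, 5% CO₂. Seeded at 2 to 3 × 10³ per well; drugs added 24 h later. […] Viability read as cellular ATP by CellTiter-Glo. CI calculated by Chou–Talalay from median-effect plots at ED50, ED75 and ED90.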

MDA-MB-468 [2] = assay: Synergistic antiproliferative activity against lapatinib pretreated human MDA-MB-468 cells assessed as combination index at ED90 measured after 72 hrs by celltiter-glo assay; format: functional
MDA-MB-468 [3] = assay: Synergistic antiproliferative activity against human MDA-MB-468 cells assessed as combination index at ED90 measured after 96 hrs in presence of lapatinib by celltiter-glo assay; format: functional
BT-474 = assay: Synergistic antiproliferative activity against docetaxel pretreated human BT-474 cells assessed as combination index at ED90 measured after 72 hrs by celltiter-glo assay; format: functional
SK-BR-3 [4] = assay: Synergistic antiproliferative activity against human SK-BR-3 cells assessed as combination index at ED90 measured after 72 hrs in presence of docetaxel by celltiter-glo assay; format: functional
[5] = Toxicity in human NCI-H292 cells xenografted CD-1 mouse assessed as weight loss at 360 mg/kg, po administered once a week for 2 weeks starting 2 hrs post-erlotinib treatment and measured during compound dosing; format: organism-based; settings: in vivo, 336 h
Outline: (§2)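 NCI-H292 cells in 50% Matrigel/PBS injected s.c. into flank of female CD1-nude mice; dosing began after 2 wk at mean tumour 0.2 cm³, n = 5/group. […] Body weight and signs monitored; treatment ended day 16.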

NCI-H661 = assay: Synergistic antiproliferative activity against human NCI-H661 cells assessed as combination index at ED25 to ED90 measured after 72 hrs in presence of carboplatin by celltiter-glo assay; format: functional
HCC827 [6] = assay: Antiproliferative activity against human HCC827 cells assessed as reduction in cell proliferation measured after 72 hrs by celltiter-glo assay; format: functional, cell-based; settings: HCC827, 72 h
Outline: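 Cells in RPMI 1640 with 10% heat-inactivated FBS at 37°C and 5% CO₂ were seeded at 2 to 3 × 10³ per well. […] Growth was read as cellular ATP by CellTiter-Glo.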

A2780 [7] = assay: Synergistic antiproliferative activity against human A2780 cells assessed as combination index at ED75 measured after 72 hrs in presence of gemcitabine by celltiter-glo assay; format: functional
Outline: (§3)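 Cells were seeded at 2–3 × 10³ per well in RPMI 1640 with 10% FBS. At 24 h, MK-2206 and the partner drug were added simultaneously at constant concentration ratios spanning each agent's IC₅₀, for 72 h. Growth was read as cellular ATP by CellTiter-Glo. CI was taken from median-effect plots of each agent alone and in combination (Chou–Talalay), at ED₅₀, ED₇₅ and ED₉₀.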

[8] = Toxicity in human NCI-H292 cells xenografted CD-1 mouse assessed as death at 360 mg/kg, po administered once a week for 2 weeks starting 2 hrs post-erlotinib treatment and measured during compound dosing; format: organism-based; settings: in vivo, 336 h; outline: as §2
SK-BR-3 [9] = assay: Synergistic antiproliferative activity against human SK-BR-3 cells assessed as combination index at ED50 measured after 96 hrs in presence of lapatinib by celltiter-glo assay; format: functional
A2780 [10] = assay: Synergistic antiproliferative activity against human A2780 cells assessed as combination index at ED50 measured after 72 hrs in presence of 5-FU by celltiter-glo assay; format: functional; outline: as §3
A2780 [11] = assay: Cell cycle arrest in human A2780 cells assessed as increase in accumulation of cells at sub-G1 phase at 0.12 to 3 umol/L measured after 72 hrs in presence of carboplatin by propidium iodide staining based flow cytometry relative to control; format: functional; settings: dose 0.12-3 µmol/L, at 0.12 to 3 µM
SK-BR-3 [12] = assay: Synergistic antiproliferative activity against lapatinib pretreated human SK-BR-3 cells assessed as combination index at ED50 measured after 72 hrs by celltiter-glo assay; format: functional
[13] = Toxicity in human SK-OV-3 cells xenografted CB17/icr SCID mouse assessed as mortality at 60 to 120 mg/kg, po administered 3 times per week for 2 weeks starting 2 hrs post lapatinib treatment and measured during compound dosing; format: organism-based; settings: in vivo, 336 h, dose 60-120 mg/kg
Outline: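 SK-OV-3 cells in 50% Matrigel/PBS injected s.c. into flank of female C.B-17/ICR-scid mice; dosing began after 3 wk, randomized at mean tumour 0.13 cm³ (n = 5). Lapatinib 100 mg/kg p.o. in distilled water 5 d/wk for 2 wk; MK-2206 in 30% Captisol p.o. days 0, 2, 4, 7, 9, 11. Body weight and physical signs monitored.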

SK-BR-3 [14] = assay: Synergistic antiproliferative activity against human SK-BR-3 cells assessed as combination index at ED90 measured after 96 hrs in presence of lapatinib by celltiter-glo assay; format: functional
SK-OV-3 [15] = assay: Synergistic antiproliferative activity against lapatinib pretreated human SK-OV-3 cells assessed as combination index at ED50 measured after 72 hrs by celltiter-glo assay; format: functional
A2780 [16] = assay: Cell cycle arrest in human A2780 cells assessed as increase in accumulation of cells at sub-G1 phase measured after 72 hrs in presence of camptothecin by propidium iodide staining based flow cytometry; format: functional
A2780 [17] = assay: Cell cycle arrest in human A2780 cells assessed as increase in accumulation of cells at sub-G1 phase measured after 72 hrs in presence of gemcitabine by propidium iodide staining based flow cytometry; format: functional
SK-OV-3 [18] = assay: Synergistic antiproliferative activity against human SK-OV-3 cells assessed as combination index at ED50 treated 24 hrs prior to lapatinib and measured after 72 hrs by celltiter-glo assay; format: functional; settings: time 96 hrs
HCC827 [19] = assay: Synergistic antiproliferative activity against human HCC827 cells assessed as combination index at ED50 measured after 72 hrs in presence of erlotinib by celltiter-glo assay; format: functional; outline: as §1
MDA-MB-231 = assay: Synergistic antiproliferative activity against human MDA-MB-231 cells assessed as combination index at ED75 measured after 72 hrs in presence of docetaxel by celltiter-glo assay; format: functional; outline: as §1
SK-BR-3 [20] = assay: Synergistic antiproliferative activity against human SK-BR-3 cells assessed as combination index at ED75 measured after 96 hrs in presence of lapatinib by celltiter-glo assay; format: functional
HCC1954 = assay: Synergistic antiproliferative activity against human HCC1954 cells assessed as combination index at ED50 measured after 96 hrs in presence of lapatinib by celltiter-glo assay; format: functional

Cl.NC1(c2ccc(-c3nc4ccn5c(=O)[nH]nc5c4cc3-c3ccccc3)cc2)CCC1
inhibition [1]: Active
CI75 (NCI-H460): 0.39
CI90 (MCF7): 0.3
CI90 (MDA-MB-468 [2]): 0.18
CI90 (MDA-MB-468 [3]): 0.18
CI90 (BT-474): 0.3
CI90 (SK-BR-3 [4]): 0.8
Activity [5]: Toxic
CI (NCI-H661): 0.37
IC50 (HCC827 [6]): 4.3 µM
CI75 (A2780 [7]): 0.43
Activity [8]: Non-Toxic
CI50 (SK-BR-3 [9]): 0.18
CI50 (A2780 [10]): 0.68
Activity (A2780 [11]): >40%
CI50 (SK-BR-3 [12]): 0.18
Activity [13]: Non-Toxic
CI90 (SK-BR-3 [14]): 0.18
CI50 (SK-OV-3 [15]): 0.18
Activity (A2780 [16]): Dose-Dependent Effect
Activity (A2780 [17]): Dose-Dependent Effect
CI50 (SK-OV-3 [18]): 0.18
CI50 (HCC827 [19]): 0.39
CI75 (MDA-MB-231): 0.7
CI75 (SK-BR-3 [20]): 0.18
CI50 (HCC1954): 0.18
